Tested on: MS2 coat protein
Experiment: apparent Kd, MS2 coat protein; higher = weaker binding; RNA-MaP array; FMN 200 µM where present
Procedure, shortened: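 The apparent Kd is reported as the median of filtered per-cluster binding-curve fits. To get these curves, designs transcribed by stalled E. coli RNA polymerase on Illumina sequencing-chip clusters were titrated with SNAP-549-labelled MS2 coat protein from 0.7 or 1.5 nM, doubling to 3 µM. Titrations were run without and then with constant ligand in 100 mM Tris-HCl pH 7.5, 80 mM KCl, 4 mM MgCl2, BSA, DTT, yeast tRNA and Tween-20, and green signal was normalised to red-channel RNA signal and control-cluster median Fmax.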

[1] = designed as: ON switch for flavin mononucleotide, no ligand
[2] = ligand present: flavin mononucleotide, designed as: ON switch for flavin mononucleotide
[3] = designed as: OFF switch for flavin mononucleotide, no ligand
[4] = ligand present: flavin mononucleotide, designed as: OFF switch for flavin mononucleotide

Sequence: AGUGUCAUUUAGAAGGCCUCAUGACAUGAGGAUCACCCAUGUUAUCAUGGGAGGAUAUGGAUGAUAUAGCUACGUUUCGUAGCA
- apparent Kd [1]: 233 nM
- apparent Kd [2]: 78.2 nM

Sequence: GUAGAGUAGUGAGGAUAUACGAGAUCGAUAGAUCGGCGAUCCAUUUAUACAUGAGGAUCACCCAUGUAGAAGGCACUUCUCUAC
- apparent Kd [3]: 6.26 nM
- apparent Kd [4]: 62.8 nM

Sequence: AGCGAGGUAGGAUAUACAUGAGGAUCACCCAUGUGCUUGCAUGGCGUGGAACGUCGAGGUAGAAGGGCCGCGCC
- apparent Kd [3]: 24.2 nM
- apparent Kd [4]: 35.7 nM

Sequence: GCACGAGACUAAGGAUAUGGAGUGUCUACAUUAAACAUGAGGAUCACCCAUGUAGGGAGUAUGAUUCAGAAGGUAGAGACGUGC
- apparent Kd [1]: 331 nM
- apparent Kd [2]: 48.3 nM

Sequence: GCGGUAUUGUAAGGAUAUACUCUGUGAUGAAGAGUAGAAGGUACUUACAUGAGGAUCACCCAUGUUUAACGUGAAAAUUACCGC
- apparent Kd [1]: 26.5 nM
- apparent Kd [2]: 16.7 nM

Sequence: GACUGAAUACAGAAGGUGUUUGACAUGAGGAUCACCCAUGUGUUAUUCAGAUUCAUAGAAUAUAACAAGGAUAUGUAUAUAUCA
- apparent Kd [1]: 228 nM
- apparent Kd [2]: 61.6 nM

Sequence: UGAUCUUUUGUUAGGAUAUGCUGGGUUUUUUCUCAGCAGAAGGGACAUGAGGAUCACCCAUGUUUUGUCAUAAA
- apparent Kd [3]: 18.9 nM
- apparent Kd [4]: 47.6 nM

Sequence: CGGCGCUGUCGAGAGGAUAUGCGGUGAUGGACAUGAGGAUCACCCAUGUUAGCGAUAGCAUCACGGUAGAAGGCUCUACGGCUUG
- apparent Kd [1]: 46.3 nM
- apparent Kd [2]: 15.5 nM

Sequence: CGAUGAGGAGUGAGGAUAUCGUGUUCGAAAGAACGUGAGAAGGCACAUGAGGAUCACCCAUGUGAUCCUUAUCG
- apparent Kd [3]: 28.3 nM
- apparent Kd [4]: 67.9 nM

Sequence: CUAACACAUGAGGAUCACCCAUGUGAGGAUAUGCGUACGUUGUCCGUAGGCGACGUGCGCAGAAGGCGCUUGGU
- apparent Kd [3]: 55.8 nM
- apparent Kd [4]: 62.8 nM

Sequence: ACAGAUGCUGACAUGAGGAUCACCCAUGUUAGAUUGUUAUGUCAGGAUAUUAUCUGGCAACCAGAUGAGAAGGGACCAUCUGUU
- apparent Kd [1]: 15.6 nM
- apparent Kd [2]: 7.31 nM

Sequence: UUAGGUCGAAACAUGAGGAUCACCCAUGUGUUAUAAUUAAUAUAGGAUAUGUUUAUACUUUUUGGGCAGAAGGAUGAUAUUGCU
- apparent Kd [1]: 21.2 nM
- apparent Kd [2]: 17.9 nM

Sequence: ACAAUAAACUAGAAGGUGGUGAUACAUGAGGAUCACCCAUGUAUAGUACUGAGGAUAUGGAUGAUUGAAGUGAAUAUCGUAGCA
- apparent Kd [1]: 111 nM
- apparent Kd [2]: 86 nM

Sequence: CCGGAAAUACAGGAUAUAGGAGUCGAUAGACUCCUAGAAGGGUAUACAUGAGGAUCACCCAUGUGUCCUACCGG
- apparent Kd [3]: 26.5 nM
- apparent Kd [4]: 31.7 nM

Sequence: GCAGCAUAUGCAGGAUAUCAGCACGUGUAGUGCUGAGAAGGGCACAUGAGGAUCACCCAUGUGAUCAAUUAAUAUUUAUGCUGC
- apparent Kd [3]: 7.98 nM
- apparent Kd [4]: 24.8 nM

Sequence: CACUCGUGUCUAGGAUAUGAGUGACAAGCGCGAGAUUUUCUCGGCGCUAGCUCAGAAGGAGACAUGAGGAUCACCCAUGUAAGG
- apparent Kd [3]: 162 nM
- apparent Kd [4]: 12 nM

Sequence: UCCGCGGACAUAGGAUAUACUGCGAAAUUUCUAGUAGAAGGGUGACCGCACGUGCGAACUGUACAUGAGGAUCACCCAUGUACU
- apparent Kd [1]: 21.4 nM
- apparent Kd [2]: 23.1 nM

Sequence: CUGAGGUCAGGAUAUGCAUGGCGGGACUUGCGUCGUGGCGUGGAGAAGGGACAUGAGGAUCACCCAUGUGGAGC
- apparent Kd [3]: 59.8 nM
- apparent Kd [4]: 57 nM

Sequence: GGUUGGCGAGGAUAUACAUGAGGAUCACCCAUGUGGUCCUAAAAAAAAAUAAACCUUUGUAGAAGGCGCGGGUC
- apparent Kd [3]: 258 nM
- apparent Kd [4]: 290 nM

Sequence: UUGUUACAUGAGGAUCACCCAUGUUGUUGUAGAUAAGGAUAUAUAGGAACGAGAGAAAUAAUAGAAGGUAUUAGAC
- apparent Kd [1]: 31.7 nM
- apparent Kd [2]: 27.2 nM

Sequence: CGCUGCCACGCAGGAUAUGCAUUGGAUUCCAAUGCAGAAGGGCGAUUACAUGAGGAUCACCCAUGUGUCGGCAGUGAAGAAGAG
- apparent Kd [1]: 590 nM
- apparent Kd [2]: 44.8 nM

Sequence: UUCUGUGUGUGCUAGAGCUGCACAUGAGGAUCACCCAUGUACAGAAGGUGGACGCACACUGUGGCCAAGGAUAUGUAACAUGUU
- apparent Kd [3]: 6.68 nM
- apparent Kd [4]: 7.15 nM

Sequence: UGGCCGGAGACAGGAUAUGUGACUGCAUAGUGCACAGAAGGGUCUACAUGAGGAUCACCCAUGUCACCGAACGCCAAACCACAA
- apparent Kd [1]: 574 nM
- apparent Kd [2]: 26.1 nM

Sequence: GCUCUAUGCUAGAAGGCGUGAAACAUGAGGAUCACCCAUGUCAGAGAAAUGAGGAUAUAGCAUAGAGCAAAAGACGGAAACGUC
- apparent Kd [1]: 11.1 nM
- apparent Kd [2]: 5.61 nM

Sequence: GUGCUUAUCGAAGGAUAUGGUUACAUGAGGAUCACCCAUGUUAUGCUUGGUUACUUGUUUAGUUUCCAGAAGGUCGAUUAGUUG
- apparent Kd [3]: 75.5 nM
- apparent Kd [4]: 170 nM

Sequence: GUGGUCAGACAUGAGGAUCACCCAUGUGGAAUAAAUAACGGACAGGAUAUGCAAUAUAGGAUAUAGUAGAAGGGUUGAUUGGUG
- apparent Kd [1]: 56.5 nM
- apparent Kd [2]: 60.6 nM

Sequence: GGACAGUGUCGUUAUCCGUAGCGAACAUGAGGAUCACCCAUGUAGGAUAUGUUAUUAAACUAAUAACAGAAGGACGUUGGUCUC
- apparent Kd [3]: 24.8 nM
- apparent Kd [4]: 125 nM

Sequence: CCUCCACAUUAGGAUAUCGUCACACUAUUGUGACGAGAAGGAAUGACAUGAGGAUCACCCAUGUUAUCGUGAUG
- apparent Kd [3]: 19.4 nM
- apparent Kd [4]: 49.8 nM

Sequence: GAGAAGUCAGGAUAUGCUGCUCGUCACUUGCGUGAUGAGUAGCAGAAGGGACAUGAGGAUCACCCAUGUAAAGC
- apparent Kd [3]: 47.3 nM
- apparent Kd [4]: 53.6 nM

Sequence: AAGCAGGGAGGAUAUACAUGGACACACAUUGGUGUAGAACUACAUGAGGAUCACCCAUGUAGAAGGCCCAAAUA
- apparent Kd [3]: 52.9 nM
- apparent Kd [4]: 71.5 nM

Sequence: UCCGCGCGCGUAGGAUAUACAUGAGGAUCACCCAUGUACCCAGAUGGCUUCCUGAAUCUUGCAAUGUAGAAGGACGCCCGUGGG
- apparent Kd [3]: 37.9 nM
- apparent Kd [4]: 42.5 nM

Sequence: CCGCUCUUGGUCAGGAUAUCUAUGCGGGCCAGCACAGAGAAGGGACAUGAGGAUCACCCAUGUUUCGGGAUGUA
- apparent Kd [3]: 22.3 nM
- apparent Kd [4]: 38.9 nM

Sequence: CAGUUCUGAGGAUAUCCACCCUCCUACAUGAGGAUCACCCAUGUUUCCCUCUGGGUUUUCGGAGAAGGCAGUUAUC
- apparent Kd [3]: 44.7 nM
- apparent Kd [4]: 79.6 nM

Sequence: GCGAGCAUACAGAAGGGAUCGUCGUAGCGGCUGUCAGGAUAUGUAGCUUGGCCUAAACAUGAGGAUCACCCAUGUAUAAUGCUA
- apparent Kd [1]: 175 nM
- apparent Kd [2]: 21 nM

Sequence: AACUAAGUAUUAAUGGUGUCUGACAGAAGGCAAUAGAAUGAGACCGACAUGAGGAUCACCCAUGUUGAGGAUAUGUCUAGCUAC
- apparent Kd [3]: 6.33 nM
- apparent Kd [4]: 7.27 nM

Sequence: UUAGGAUGUGAAGGAUAUGCCGAGUUAAGCCCAGCAGAAGGUUACAUACCUUUUGAUACAUGAGGAUCACCCAUGUUCUAAGAU
- apparent Kd [1]: 41.6 nM
- apparent Kd [2]: 28.3 nM

Sequence: ACAUGAGGAUCACCCAUGUUAUCAGGGACUUCAAUUAUUUCUAGAAGGCUGUUUACUUGUUAGUCAGAGGAUAUAGAAUUAAAU
- apparent Kd [3]: 14.5 nM
- apparent Kd [4]: 15.9 nM

Sequence: GUUAGUUAAGGAUAUACAGGGAGCUGCGGCGUCUCGCCGCAACAUGAGGAUCACCCAUGUAGAAGGUGGCCAUU
- apparent Kd [3]: 548 nM
- apparent Kd [4]: 586 nM

Sequence: UACAUGAGGAUCACCCAUGUUUUGUCGUGUAUGGUAUUUAUCUAGGAUAUCAUUUUAUCUAGUUAUGAGAAGGAGAAUAUUAAU
- apparent Kd [3]: 36.6 nM
- apparent Kd [4]: 29.9 nM

Sequence: UCUGUAGGAAUACAGACGAAGUGGCCAGAAGGUGAAUGCCACAUGAGGAUCACCCAUGUUUCGAUCAAGGAUAUGGUUUCUCAC
- apparent Kd [1]: 312 nM
- apparent Kd [2]: 79.8 nM

Sequence: UCGUCGCUAGGAGGAUAUACAUGAUCUCACACAUGUACCGCUCACGCCACAUGAGGAUCACCCAUGUAGAAGGCCUAGAGAGGU
- apparent Kd [3]: 26.5 nM
- apparent Kd [4]: 56.4 nM

Sequence: GUUAUAGGAGGAUAUACAUGAGGAUCACCCAUGUCUCAUCCAUGGCAACGAACCUAUUGUAGAAGGCUUGAAGA
- apparent Kd [3]: 28.9 nM
- apparent Kd [4]: 113 nM

Sequence: UGAGCAUGAGGAUAUACAUGACGUGCCGUAGCACGAGGUCUACAUGAGGAUCACCCAUGUAGAAGGCAUGUUCU
- apparent Kd [3]: 23 nM
- apparent Kd [4]: 87.4 nM

Sequence: UGUCGGAGCAGAGGAUAUUACAUGAGGAUCACCCAUGUAUGAACAAAUAGCUGGAAACAGCAAUGUAAGAAGGCUGCUCCGACA
- apparent Kd [3]: 5.82 nM
- apparent Kd [4]: 7.45 nM

Sequence: UCCGUGGCAUCUCGCGCAUGUCUACAUGAGGAUCACCCAUGUCAGGAUAUACGGAAUGUCGUUCCGUAGAAGGGACAAGGGCUG
- apparent Kd [3]: 243 nM
- apparent Kd [4]: 116 nM

Sequence: AUAAAUGAGGAGGAUAUCGAAUCGGAAACGAUUCGAGAAGGCCUAACAUGAGGAUCACCCAUGUUCCUUAAAUA
- apparent Kd [3]: 28.8 nM
- apparent Kd [4]: 42.2 nM

Sequence: ACGGAACAUGAGGAUCACCCAUGUAUCUGAGAUAAGGUCUCGCAGGAUAUUCAGAGAAGCCUAUCGGAGAAGGGUGACACCAAA
- apparent Kd [1]: 38.4 nM
- apparent Kd [2]: 15.5 nM

Sequence: UGGUACUAGGGAGGAUAUGGGAAGAUACAUGAGGAUCACCCAUGUUUAAGUAUGCCGAGAGGCAACUAGAAGGCCCUAGUACCU
- apparent Kd [1]: 1440 nM
- apparent Kd [2]: 116 nM

Sequence: CAGCUGAAUGUGAGGAUAUCUAGAGCUGCGGCUCUAGAGAAGGCACAUGAGGAUCACCCAUGUCUCAACAGCUG
- apparent Kd [3]: 40.7 nM
- apparent Kd [4]: 294 nM

Sequence: UUAAGUCAUGUAGGAUAUCCGAUGCGAAGCGUUGGAGAAGGACAUGAGGAUCACCCAUGUUCUAGCGUCUGAGUACAGAUGCAA
- apparent Kd [3]: 27 nM
- apparent Kd [4]: 76 nM

Sequence: AGCUGUGGCCGAGGAUAUCUAAAACUCAAAACCGAAAUAUAAUCGGACAUGAGGAUCACCCAUGUAGAGAAGGCGGUCUCAGCA
- apparent Kd [3]: 78.8 nM
- apparent Kd [4]: 157 nM

Sequence: AAUAAACAUGAGGAUCACCCAUGUCAGGAUAUCCAUUUGUUUUUGUUGGUUUUUUUUUGGAGAAGGGACGCUUA
- apparent Kd [3]: 87.3 nM
- apparent Kd [4]: 63 nM

Sequence: GUGUACAGAGGAUAUACAAUAGGAGUUACGAAAGUAACUUCACAUGAGGAUCACCCAUGUAGAAGGCUGUACAC
- apparent Kd [3]: 18.1 nM
- apparent Kd [4]: 37.8 nM

Sequence: GCCAUCACAUGAGGAUAUGCUCCCGUUUCGGGAGCAGAAGGCGUGUCAUAAGACAUGAGGAUCACCCAUGUAGCUAAGAUGGCA
- apparent Kd [1]: 321 nM
- apparent Kd [2]: 12.6 nM

Sequence: AAUAUAGAAGGAUAUGCAGCCGUGAGCCAUAGAGGAGACGAACAUGAGGAUCACCCAUGUAGAAGGUCUCGAUU
- apparent Kd [3]: 13.1 nM
- apparent Kd [4]: 12.4 nM

Source: the EternaBench riboswitch data
